Drawing on the RNAGym collection of RNA variant scans (doi:10.1126/science.aae0568), this text covers yeast fitness for 38 variants.

Variants at the floor of the assay were thinned out. Some results are limits rather than exact numbers.

B1: tRNA (parent)
chain: GUUCCGUUGGCGUAAUGGUAACGCGUCUCCCUCCUAAGGAGAAGACUGCGGGUUCGAGUCCCGUACGGAACG

In the data set the parent is B1. The data set can be described thus: yeast fitness relative to wild type (ratio to wild type); higher = fitter; tRNA-Arg(CCU), competitive growth, 37 C, YPD. Put shortly:
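Variants of the tRNA-Arg(CCU) gene were chemically synthesised with a 3% per-site mutation rate across 69 sites and placed at the native genomic locus in Saccharomyces cerevisiae. Six parallel replicates of the pooled strains were competed in YPD at 37°C for 24 hours, and gene amplicons from the start and end populations were read by 100-nucleotide paired-end sequencing. Darwinian fitness relative to wild type was derived from changes in genotype frequencies. Genotypes required ≥ 100 starting reads, and estimates < 0.5 were set to 0.5.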
GUUCCGUUAGCGUAAUGGUAACGCGUCUCCCUCCUAAGGAGAAGACUGCGGGUACGAGUCCCGUACGGAACG [G9A U54A]: the yeast fitness came out at 0.696.
Next, GUUUCGUUGGCGUAAUGGUAACGAGUCUCCCUCCUAAGGAGAAGACUGCGGGUUCGUGUACCGUACGCAACG [C4U C24A A57U C60A G68C]: not above 0.5; GUUCCGUUGGCGUAAUGGUACCGCGUCUCCCUCCUAAGGAGAAGCCUGUGGGUUGCAGUCCCGUACGGAACG [A21C A45C C49U C55G G56C]: not above 0.5.
As to GUUCCGGUGGGGUAAUGGUAACGCGUCUCCCUCUUAAGGAAAAGACUGCGGGUUCGAGUCCCGAACGGAACG [U7G C11G C34U G41A U64A], the yeast fitness is not above 0.5.
Turning to GUUCCGUUGGCGUAAUGGUAACGCGUUUCCCUCCUAAGGAGAAGACUCCGGGUUCGAGUCCCGUACGGAACG [C27U G48C], the yeast fitness turned out to be 0.958.
In the case of GUUCCGUUGGCGUAAUGGUAAGGGGUCUCCCUCCUAAGGAGAAGACUGCGGGUACGAGUCCCGUACGGUACG [C22G C24G U54A A69U] it was not above 0.5.
As to GUUACGUUGGCGUAAUGGUAACGGCUCUCCCUCCUAAGGAGAAGGCUGCGGGUUCGAGUACCGUACGGAACG [C4A C24G G25C A45G C60A], the yeast fitness is not above 0.5.
As to GUUCCGUUGGCGUAAUGGUAACGCGGCUCCCUCCUAAGGAGAAGGUUGCGGGGUCGAGUCCCGUACGGAACG [U26G A45G C46U U53G], the yeast fitness was determined as 0.599.
On to GUUCCGUUGGUGUAACGGCAACGCGUCUCCCUCCUAAGGAGAAGACUGCGGGUUCGAGUCCUGUACGGAGCG [C11U U16C U19C C62U A70G], for which the yeast fitness turned out to be 0.524.
In the case of GUUCGCUUGGCGUAAUGGUAACGCGUCUCCCUCUUAACGAGAAGACUGCGGGUUCGAGUCCCGUACGGAACG [C5G G6C C34U G38C] it was 0.749; in that of GUUCCGUUGGCGGAAAGGUAACGUGUCUCCCUCCUAAGGAGAAAACUGGGGGUUCGAGUCCCGUACGGAACG [U13G U16A C24U G44A C49G], not above 0.5.
Consider GUUCCGUUGGCGCGAUGGUAACGCGUCUCCCUCCUAAGGAGAAGGCUGCGGGUUCGAGUCCCGUACGGAACG [U13C A14G A45G], for which the yeast fitness is not above 0.5.
For the variant GUUCCGUUGGCGAAAUGGUAACGCGUCACCCUCCUAAGGAGAAGACGGCGGGUUCGAGUCCCGUACGGAACG [U13A U28A U47G], the yeast fitness was 0.528.
Next, GUUACGUUGGCGUAAUGGUAACGCGUCUCCCUCCUAAGGAGAAGACUGCGGGUCCGAGUCGCGUACGGAACG [C4A U54C C61G]: not above 0.5.
In the case of GUUCCGUUGGCGUAAUGGUAACCAGUCUCCCUCCUAAGGAGAAGACUGCAGGUUCGAGUCCCGUACGGAUCG [G23C C24A G50A A70U] it was not above 0.5.
In the case of GUUCCGUUGGCGUAAUGGUAACGCGUUGCCCUCCUAAGGCGAAGACUGCGGGUUCGAGUCCCGUACGGCACG [C27U U28G A40C A69C] it was 0.607; in that of GUUCCGUUCGCGUAAUGGUAACGCGUCUCCCUCCUAAGGAGAAGACUACGGGUUCGAGUCCCGUACGGCACG [G9C G48A A69C], 0.627.
Consider GUUCCGUUGGCGUAAUGGUAACGCGUCUCCCUCCUAAGAAGAAGACUGCGGGUUCGAGUUCAGUACGGAACG [G39A C60U C62A], for which the yeast fitness stood at 0.505.
GUUCCGUUGGCGGAAUGGUAACGCGUUUCCUUCGUAAGGGGAAGACUGCGGGUUCGAGUCCCCUACGGAACG [U13G C27U C31U C34G A40G G63C]: the yeast fitness was not above 0.5.
In the case of GUUCCGGUGGCGUAUUGGUAACGCGUCUCCCUCCUAAGGAGAAGCUUGCGGGUUCAAGUCCCGUACCGAACG [U7G A15U A45C C46U G56A G67C] it was not above 0.5; in that of GUUCCGUUGCAGUAAUGGUAACGCGUCUCCCUCCUACGGAGAAGACUGGGGGUUCGAGUCCCGUACGCGACG [G10C C11A A37C C49G G68C A69G], not above 0.5.
Next, GUUCCGUUGGCGUAAUGGUAACGCGUCUCCCUCCUAAGGAGUAGACUGGGGGUUAGAGUCCCGUACGGAACG [A42U C49G C55A]: not above 0.5; GUUCCGUUGGCGUAAUGGUAACGCGUCCCCCUCCUAAGGAGAAGCCUGCAGGUUCGAGUCCUGUACGGAACG [U28C A45C G50A C62U]: not above 0.5.
Next, GUUCCGUUGACGUAAUGGUAACGCGUCUCUCUCCUAAGGAGAAGACAGCGGGUUCGAGUCCCGUACCGAACG [G10A C30U U47A G67C]: not above 0.5; GUUCCGUUGGCGUAAUGGUAACGCGUCUCCCUCCUAAGGAGAAAACUGCGGGUUUGAGUCCCAUACGGAACG [G44A C55U G63A]: not above 0.5.
Turning to GUUCCGUUGGCGUAAUGGUAACGCGUCUCCCUCCUAAGGAGACGACUGCGGGUUCGAGUCCUGUUCGGAACG [A43C C62U A65U], the yeast fitness was 0.591.
In the case of GUUCCGUUGGCGUAAUGGCAACGCGUCUCCCACCUACGGAGAAGACUGCGGGUUGGAGUCCCGUACGGAACG [U19C U32A A37C C55G] it was not above 0.5; in that of GUUCCGUUGGCGUAAUGGUAACGCGUCUCCCUCCUAAGGAGAAGACUGCGGGUUGGAAUCCCGUACGGCACG [C55G G58A A69C], not above 0.5; in that of GUUCUGUUGGCGUAUUCGUAACGCGCCUCCCUCCUAAGGAGAAGACUGCGGGUUCGAGUCCCGUACGGAACG [C5U A15U G17C U26C], not above 0.5.
Next, GUUCCGUUGGCGUAAAGGUAACGCGUCUCCCUCCUAAGGAGAAGACUGCGGGUUCGAGUACCGUACCGAACG [U16A C60A G67C]: not above 0.5.
For GUUCCGUUGGCGUAAUGGUAUCGCGUCUCCCUCCUAAGGAGAAGACGGCGGGUUCGAGACCCGUACGGAACG [A21U U47G U59A], the yeast fitness is not above 0.5.
Next, GUUCCGUUGGCGUAAUGGUAACGCGUCUCCCUUCUCGGGAGAAGACUGCGGGUUCGAGUCCCGCACGGAACG [C33U A36C A37G U64C]: not above 0.5.
In the case of GUUCCGUUGGCGUAAUGGUAACGGGUCUCCCUCCUGAGGAGAAGACUGCGGGUUCGCGUCUCGUACGGAACG [C24G A36G A57C C61U] it was not above 0.5.
Consider GUUCCGUGGGCGCAAUGGUAACGCGUCUCCCUCCUCAGGAGAAGACUGCGGGCUCGAGUCCCGUACGGAACG [U8G U13C A36C U53C], for which the yeast fitness is not above 0.5.
Next, GUUCGGUUGGCGUAAUGGUAGCGCGUCUCCGUCCUCAGGAGAAGACUGCGGGUUCGGGUCCUGUACGGAACG [C5G A21G C31G A36C A57G C62U]: 0.586; GUUCCGUUGGCGUAAUGGUAACGCAUCUGCCUCCUAAGGAGAAGACUGCGGGUGCGAGUCGCGUACGGAACG [G25A C29G U54G C61G]: not above 0.5; GUUCCGUAGGCGAAAUGCUAACGGGUCUCCCGCCUAAGGAGAAGACUGCGGGUUCGAUUCCCGUACGGAACG [U8A U13A G18C C24G U32G G58U]: not above 0.5.
In the case of GUUCCGUCAGCGUAAUGGUCACGCGUCUCCCUCCUAAGGAGAAGACUGCGGGUUCGAGUCCCGUACGCAACG [U8C G9A A20C G68C] it was 0.527.
